Data from ChEMBL document CHEMBL2346664, “Synthesis, characterization and in vitro anticancer evaluation of novel 1,2,4-triazolin-3-one derivatives” (2013).
Calls of active or inactive are those of the source. No cut-off for these calls is given here.

What was measured:
SNB-19 = test: Growth inhibition of human SNB19 cells assessed as cell growth at 10 '-5 M after 48 hrs by sulforhodamine B assay; format: functional; conditions: SNB-19, 48 h, read-out: Activity
SK-OV-3 = test: Growth inhibition of human SKOV3 cells assessed as cell growth at 10 '-6 M after 48 hrs by sulforhodamine B assay; format: functional; conditions: SK-OV-3, 48 h, read-out: Activity
[1] = Growth inhibition of human NCI-ADR-RES cells assessed as cell growth at 10 '-6 M after 48 hrs by sulforhodamine B assay; format: functional; conditions: read-out: Activity
SK-MEL-2 [2] = test: Growth inhibition of human SK-MEL-2 cells assessed as cell growth at 10 '-6 M after 48 hrs by sulforhodamine B assay; format: functional; conditions: SK-MEL-2, 48 h, read-out: Activity
SK-MEL-5 = test: Growth inhibition of human SK-MEL-5 cells assessed as growth inhibition at 10 uM after 48 hrs by sulforhodamine B assay; format: functional; conditions: SK-MEL-5, 48 h, read-out: GI
SK-MEL-2 [3] = test: Growth inhibition of human SK-MEL-2 cells assessed as growth inhibition at 10 uM after 48 hrs by sulforhodamine B assay; format: functional; conditions: SK-MEL-2, 48 h, read-out: GI
MDA-MB-435 = test: Growth inhibition of human MDA-MB-435 cells assessed as growth inhibition at 10 uM after 48 hrs by sulforhodamine B assay; format: functional, cell-based
LOX IMVI [4] = test: Growth inhibition of human LOXIMVI cells assessed as growth inhibition at 10 uM after 48 hrs by sulforhodamine B assay; format: functional; conditions: read-out: GI
HCT-116 = test: Growth inhibition of human HCT116 cells assessed as growth inhibition at 10 uM after 48 hrs by sulforhodamine B assay; format: functional; conditions: HCT-116, 48 h, read-out: GI
[5] = Growth inhibition of human HCC2998 cells assessed as growth inhibition at 10 uM after 48 hrs by sulforhodamine B assay; format: functional; conditions: HCC 2998, 48 h, read-out: GI
A549 = test: Growth inhibition of human A549 cells assessed as growth inhibition at 10 uM after 48 hrs by sulforhodamine B assay; format: functional; conditions: A549, 48 h, read-out: GI
Procedure, shortened: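 Percent growth inhibition from the single 10^-5 M NCI-60 screen, reported as 100 minus growth percent. Growth percent was measured after 48 h drug exposure at 37 °C, 5% CO2, using TCA fixation, SRB staining and absorbance at 515 nm, against untreated controls and time-zero plates.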

COLO 205 [6] = test: Growth inhibition of human COLO205 cells assessed as cell growth at 10 '-6 M after 48 hrs by sulforhodamine B assay; format: functional; conditions: COLO 205, 48 h, read-out: Activity
Procedure, shortened: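 In the same five-dose SRB screen (48 h, 37 °C, 5% CO2), percentage growth was computed at each concentration from time-zero (Tz), control (C) and treated (Ti) absorbances. The formula was [(Ti−Tz)/(C−Tz)]×100 when Ti ≥ Tz, or [(Ti−Tz)/Tz]×100 when Ti < Tz.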

OVCAR-3 = test: Growth inhibition of human OVCAR3 cells assessed as cell growth at 10 '-7 M after 48 hrs by sulforhodamine B assay; format: functional; conditions: OVCAR-3, 48 h, read-out: Activity
SK-MEL-28 = test: Growth inhibition of human SK-MEL-28 cells assessed as cell growth at 10 '-7 M after 48 hrs by sulforhodamine B assay; format: functional; conditions: SK-MEL-28, 48 h, read-out: Activity
OVCAR-5 = test: Growth inhibition of human OVCAR5 cells assessed as cell growth at 10 '-4 M after 48 hrs by sulforhodamine B assay; format: functional; conditions: OVCAR-5, 48 h, read-out: Activity
UACC-62 = test: Growth inhibition of human UACC62 cells assessed as cell growth at 10 '-4 M after 48 hrs by sulforhodamine B assay; format: functional; conditions: UACC-62, 48 h, read-out: Activity
RPMI-8226 = test: Growth inhibition of human RPMI8226 cells assessed as cell growth at 10 '-8 M after 48 hrs by sulforhodamine B assay; format: functional; conditions: RPMI-8226, 48 h, read-out: Activity
NCI-H460 = test: Growth inhibition of human NCI-H460 cells assessed as cell growth at 10 '-4 M after 48 hrs by sulforhodamine B assay; format: functional; conditions: NCI-H460, 48 h, read-out: Activity
K562 = test: Growth inhibition of human K562 cells assessed as cell growth at 10 '-4 M after 48 hrs by sulforhodamine B assay; format: functional; conditions: K562, 48 h, read-out: Activity
[7] = Growth inhibition of human EKVX cells after 48 hrs by sulforhodamine B assay; format: functional
Procedure, shortened: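 NCI 60-cell-line five-dose screen. Cells were plated at 5,000–40,000/well by doubling time and grown 24 h at 37 °C, 5% CO2. Time-zero plates were TCA-fixed. Drug from DMSO stock was tested at 0.01, 0.1, 1, 10 and 100 µM final for 48 h continuous exposure. Read-out was SRB at 515 nm. GI50 is the concentration giving 50% reduction in net protein increase versus untreated control.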

COLO 205 [8] = test: Growth inhibition of human COLO205 cells assessed as cell growth at 10 '-7 M after 48 hrs by sulforhodamine B assay; format: functional; conditions: COLO 205, 48 h, read-out: Activity
LOX IMVI [9] = test: Growth inhibition of human LOXIMVI cells assessed as cell growth at 10 '-5 M after 48 hrs by sulforhodamine B assay; format: functional; conditions: read-out: Activity
SW-620 = test: Growth inhibition of human SW620 cells assessed as cell growth at 10 '-8 M after 48 hrs by sulforhodamine B assay; format: functional; conditions: SW-620, 48 h, read-out: Activity

Cc1cc(=O)oc2cc(OCCn3c(C)nn(-c4ccc(Cl)cc4)c3=O)ccc12
growth at 10 µM (SNB-19): 39%
growth at 1 µM (SK-OV-3): 88%
growth at 1 µM [1]: 61%
growth at 1 µM (SK-MEL-2 [2]): 112%
inhibition of growth at 10 µM (SK-MEL-5): 89.2%
inhibition of growth at 10 µM (SK-MEL-2 [3]): 96.5%
growth inhibition (GI) (MDA-MB-435): Active
inhibition of growth at 10 µM (LOX IMVI [4]): 52%
inhibition of growth at 10 µM (HCT-116): 84.9%
inhibition of growth at 10 µM [5]: 53.3%
inhibition of growth at 10 µM (A549): 69.8%
growth at 1 µM (COLO 205 [6]): 89%
growth at 0.1 µM (OVCAR-3): 110%
growth at 0.1 µM (SK-MEL-28): 87%
growth at 100 µM (OVCAR-5): 45%
growth at 100 µM (UACC-62): 30%
growth at 0.01 µM (RPMI-8226): 101%
growth at 100 µM (NCI-H460): 8%
growth at 100 µM (K562): 12%
GI50 [7]: 1 µM
TGI [7]: > 1 µM
CC50 ([7]; read-out: LD50 (the source's name)): > 1 µM
growth at 0.1 µM (COLO 205 [8]): 102%
growth at 10 µM (LOX IMVI [9]): 39%
growth at 0.01 µM (SW-620): 99%
